Experimental data reported in PubChem BioAssay AID463145 (The Scripps Research Institute Molecular Screening Center, 2010).
Activity calls are given as the source filed them.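 Rule for the calls: active = FXR activation with a fold change above 2; inactive = the rest.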

Target: Bile acid receptor (Homo sapiens) (UniProt Q96RI1)
Test: FXR activators in GAL4 reporter cells, late-stage follow-up, selectivity assay for RORA inverse agonist project, cell-based, luciferase luminescence, assay provider, powder samples (AID 463145)
Conditions: HEK293T GAL4-FXR LBD luciferase reporter, 18-24 h; at 10 µM; stronger effect = higher value
Summary of the method: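 Assay system: HEK293T GAL4-FXR LBD luciferase reporter cells; Times: 20 h compound treatment; Technique: luciferase luminescence.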

Sequence of Bile acid receptor (Homo sapiens) (Q96RI1 whole entry, looked up, the tested form may be a part): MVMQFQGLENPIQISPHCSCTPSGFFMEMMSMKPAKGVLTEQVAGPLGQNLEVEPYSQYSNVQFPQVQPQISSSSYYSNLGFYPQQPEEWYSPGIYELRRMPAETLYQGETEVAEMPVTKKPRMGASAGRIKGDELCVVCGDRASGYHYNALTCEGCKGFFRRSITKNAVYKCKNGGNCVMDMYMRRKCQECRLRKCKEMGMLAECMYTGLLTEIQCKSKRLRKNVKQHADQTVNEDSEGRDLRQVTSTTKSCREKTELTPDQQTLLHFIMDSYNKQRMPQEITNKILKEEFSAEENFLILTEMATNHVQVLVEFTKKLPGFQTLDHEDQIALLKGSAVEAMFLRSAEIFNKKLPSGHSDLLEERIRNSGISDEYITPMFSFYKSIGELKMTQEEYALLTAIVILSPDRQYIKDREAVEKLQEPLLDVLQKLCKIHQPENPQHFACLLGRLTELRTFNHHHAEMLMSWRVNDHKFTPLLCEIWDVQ

SMILES | fold change
O=S(=O)(Nc1ccc(C(O)(C(F)(F)F)C(F)(F)F)cc1)c1cccs1 | 1.21 (inactive)
O=C(Nc1ccc(C(O)(C(F)(F)F)C(F)(F)F)cc1)c1ccc(Cl)cc1 | 1.14 (inactive)
O=C(Nc1ccc(C(O)(C(F)(F)F)C(F)(F)F)cc1)c1ccc(F)cc1Cl | 1.07 (inactive)
O=C(Nc1ccc(C(O)(C(F)(F)F)C(F)(F)F)cc1)c1ccc(F)cc1F | 1.52 (inactive)
O=C(Nc1ccc(C(O)(C(F)(F)F)C(F)(F)F)cc1)c1c(F)cccc1F | 1.06 (inactive)
O=C(Nc1ccc(C(O)(C(F)(F)F)C(F)(F)F)cc1)c1ccccc1C(F)(F)F | 0.846 (inactive)
